Experimental data reported in ChEMBL document CHEMBL3414468, “N-benzoyl-1,5-benzothiazepine and its S-oxide as vasopressin receptor ligands: insight into the active stereochemistry around the seven-membered ring” (J Med Chem, 2015).
Several values for one entry are separate records, joined by “and”; a condition that tells them apart may be missing. Identical values can stand only once.

Assays:
Vasopressin V2 receptor [1] = target: T1, Vasopressin V2 receptor (Homo sapiens, UniProt P30518); assay: Displacement of [3H]-(Arg8)-vasopressin from human vasopressin V2 receptor transfected in CHO cell membranes
T1 sequence (P30518 whole entry): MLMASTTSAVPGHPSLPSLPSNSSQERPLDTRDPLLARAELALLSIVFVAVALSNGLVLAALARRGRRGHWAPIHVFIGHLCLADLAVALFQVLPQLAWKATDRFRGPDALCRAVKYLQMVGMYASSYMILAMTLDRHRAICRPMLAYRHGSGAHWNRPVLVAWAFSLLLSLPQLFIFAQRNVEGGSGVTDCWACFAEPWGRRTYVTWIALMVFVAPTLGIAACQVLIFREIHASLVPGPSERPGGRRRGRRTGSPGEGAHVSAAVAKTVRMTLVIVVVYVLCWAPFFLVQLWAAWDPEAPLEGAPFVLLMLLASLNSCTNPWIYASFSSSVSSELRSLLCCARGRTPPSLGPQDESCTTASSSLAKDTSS
Summary of the method: (§1)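 Competition binding of [3H](Arg8)-vasopressin to human V1a or V2 receptors. Ki is reported as the mean of duplicate measurements. Where no Ki was given, percent inhibition of radioligand binding was read at 10 μM test compound.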

Vasopressin V1a receptor [2] = target: T2, Vasopressin V1a receptor (Homo sapiens, UniProt P37288); assay: Displacement of [3H]-(Arg8)-vasopressin from human vasopressin V1a receptor transfected in CHO cell membranes; summary of the method: as §1
Target sequence in this assay (P37288 whole entry): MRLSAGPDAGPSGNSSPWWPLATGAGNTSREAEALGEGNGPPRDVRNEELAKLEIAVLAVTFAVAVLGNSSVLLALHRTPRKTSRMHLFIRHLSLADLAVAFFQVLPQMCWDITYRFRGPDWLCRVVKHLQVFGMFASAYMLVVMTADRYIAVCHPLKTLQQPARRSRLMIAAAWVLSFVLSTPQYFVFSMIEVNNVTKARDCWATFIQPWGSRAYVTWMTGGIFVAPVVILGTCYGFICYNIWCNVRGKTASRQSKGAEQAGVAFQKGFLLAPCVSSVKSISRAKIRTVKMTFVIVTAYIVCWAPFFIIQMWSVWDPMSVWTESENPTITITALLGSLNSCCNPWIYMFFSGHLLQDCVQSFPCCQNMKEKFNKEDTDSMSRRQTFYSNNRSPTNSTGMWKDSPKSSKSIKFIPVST

Vasopressin V2 receptor [3] = target: T1, Vasopressin V2 receptor; assay: Displacement of [3H]-(Arg8)-vasopressin from human vasopressin V2 receptor transfected in CHO cell membranes at 10 uM relative to control; summary of the method: as §1
Vasopressin V1a receptor [4] = target: T2, Vasopressin V1a receptor; assay: Displacement of [3H]-(Arg8)-vasopressin from human vasopressin V1a receptor transfected in CHO cell membranes at 10 uM relative to control; summary of the method: as §1
Target sequence in this assay (P37288 whole entry, looked up): as the sequence (P37288 whole entry) above

Row | Compound | Ki (Vasopressin V2 receptor [1]) | Ki (Vasopressin V1a receptor [2]) | inhibition (Vasopressin V2 receptor [3]) [%] | inhibition (Vasopressin V1a receptor [4]) [%]
1 | Cc1ccccc1C(=O)Nc1ccc(C(=O)N2CCCSc3ccccc32)cc1 | 21 nM | 68 nM |  | 
2 | Cc1ccccc1C(=O)Nc1ccc(C(=O)N2CCCSc3cccc(C)c32)cc1 | 360 nM and 184 nM and 1800 nM | 37 nM and 19 nM and 147 nM |  | 
3 | Cc1ccccc1C(=O)Nc1ccc(C(=O)N2CCCSc3c(C)cccc32)cc1 | 880 nM | 48 nM |  | 
4 | Cc1ccccc1C(=O)Nc1ccc(C(=O)N2CCCN(C)c3cccc(C)c32)cc1 | 130 nM and 98 nM and 310 nM | 5.9 nM and 4.4 nM and 13 nM |  | 
5 | Cc1ccccc1C(=O)Nc1ccc(C(=O)N2CCC[S+]([O-])c3ccccc32)cc1 (racemic) | 870 nM | 910 nM |  | 
6 | Cc1ccccc1C(=O)Nc1ccc(C(=O)N2CCC[S+]([O-])c3c(C)cccc32)cc1 (racemic) |  | 870 nM | 34 | 
7 | Cc1ccccc1C(=O)Nc1ccc(C(=O)N2CCC[S@@+]([O-])c3cccc(C)c32)cc1 (racemic) |  |  | 22 | 55
8 | Cc1ccccc1C(=O)Nc1ccc(C(=O)N2CCC[S@@+]([O-])c3ccccc32)cc1 (stereo in doubt; (+)) [listing 1 of 2 here] | 1240 nM |  |  | 
9 | Cc1ccccc1C(=O)Nc1ccc(C(=O)N2CCC[S@@+]([O-])c3c(C)cccc32)cc1 (stereo in doubt; (+)) [listing 1 of 2 here] |  | 660 nM |  | 
10 | Cc1ccccc1C(=O)Nc1ccc(C(=O)N2CCC[S@@+]([O-])c3c(C)cccc32)cc1 (stereo in doubt; (+)) [listing 2 of 2 here] |  |  | 48 | 
11 | Cc1ccccc1C(=O)Nc1ccc(C(=O)N2CCC[S@@+]([O-])c3ccccc32)cc1 (stereo in doubt; (+)) [listing 2 of 2 here] |  |  |  | 57
12 | Cc1ccccc1C(=O)Nc1ccc(C(=O)N2CCC[S@@+]([O-])c3ccccc32)cc1 (stereo in doubt; (-)) | 820 nM | 550 nM |  | 
13 | Cc1ccccc1C(=O)Nc1ccc(C(=O)N2CCC[S@@+]([O-])c3c(C)cccc32)cc1 (stereo in doubt; (-)) |  |  | 0 | 53
